Our source for the NA and IC50 values is ChEMBL document CHEMBL1134792, “Antimitotic antitumor agents: synthesis, structure-activity relationships, and biological characterization of N-aryl-N'-(2-chloroethyl)ureas as new selective alkylating agents” (J Med Chem, 2001).

Activity calls are given as the source filed them. The calls are words filed in the database; no cut-off is given here.

What all share (format): functional, cell-based
Assay [1] concerns MDA-MB-231. Kind of assay: Dose required to inhibit cell growth was determined against MDA-MB-231 cell line of human non-hormone dependent breast carcinoma; NA= Not active represents IC50 >400 uM. An outline of the steps: (§1)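 Alamar Blue growth-inhibition assay. Cells ((1–5) × 10³ per well) were preincubated for 24 h, then exposed to increasing drug concentrations for 72 h at 37 °C. Alamar Blue (20%) was added and fluorescence read at ex 485 / em 590 nm. IC50 is the dose inhibiting growth by 50%. Means of ≥3 independent determinations.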

The subject of assay [2] is LoVo. Kind of assay: Dose required to inhibit cell growth was determined against LoVo cell line of human adenocarcinoma; NA= Not active represents IC50 >400 uM. A digest of the protocol:
as §1

In assay [3] the test system is P388. The assay can be described thus: Dose required to inhibit cell growth was determined against P388D1 cell line of murine lymphocytotic leukemia; NA= Not active represents IC50 >400 uM. To be noted: Mus musculus. An outline of the steps:
as §1

The test system of assay [4] is CHO. Kind of assay: Dose required to inhibit cell growth was determined against CHO cell line. The note with it: Cricetulus griseus. An outline of the steps: (§2)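 Alamar Blue growth assay. (1–5) × 10^3 cells per well preincubated 24 h, then exposed to increasing drug concentrations for 72 h at 37 °C. Medium replaced with PBS containing 20% Alamar Blue, fluorescence read at 485/590 nm. IC50 is the dose inhibiting growth by 50%.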

In assay [5] the test system is HT-29. The assay can be described thus: Dose required to inhibit cell growth was determined against HT-29 cell line of human adenocarcinoma. An outline of the steps: as §2
Assay [6] deals with K562. The assay can be described thus: Dose required to inhibit cell growth was determined against K562 cell line of chronic myelogenous leukemia. To be noted: Homo sapiens. A digest of the protocol: as §2
In assay [7] the test system is L1210. Kind of assay: Dose required to inhibit cell growth was determined against L1210 cell line of murine lymphocytotic leukemia. To be noted: Mus musculus. An outline of the steps:
as §2

Assay [8] deals with MDA-MB-231. The assay can be described thus: Dose required to inhibit cell growth was determined against MDA-MB-231 cell line of human non-hormone dependent breast carcinoma. A digest of the protocol: as §2
Assay [9] relates to MDA-MB-231. Kind of assay: Dose required to inhibit cell growth was determined against MDA-MB-231 cell line of human non-hormone dependent breast carcinoma; Not active represents IC50 >400 uM. A digest of the protocol:
as §1

For assay [10], the system named is LoVo. The assay can be described thus: Dose to inhibit cell growth determined against LoVo cell line of human adenocarcinoma. A digest of the protocol:
as §2

For assay [11], the system named is P388. The assay can be described thus: Dose required to inhibit cell growth was determined against P388D1 cell line of murine lymphocytotic leukemia. To be noted: Mus musculus. A digest of the protocol:
as §2

The subject of assay [12] is CHO. The assay can be described thus: Dose required to inhibit cell growth was determined against CHO cell line; Not active represents IC50 >400 uM. To be noted: Cricetulus griseus. An outline of the steps: as §1

Turning to `Cc1ccccc1NC(=O)NCCCl`, the NA entry in assay [1], in assay [2] and in assay [3] was “inactive” throughout.
Turning to `Cc1cc(C)c(NC(=O)NCCCl)c(C)c1`, the NA entry in assay [1], in assay [2] and in assay [3] was “inactive” each time.
By IC50 is commonly meant the concentration that gives 50% inhibition. Higher therefore signals a need for much substance. Consider `CC(C)Cc1ccc(NC(=O)NCCCl)cc1`, for which the IC50 in assay [4] turned out to be 23 µM; in assay [5], 21 µM; in assay [6], 11 µM; in [7] it was 11 µM; in [8], 24 µM.
With `CCCNC(=O)Nc1ccc(C(C)C)cc1`, the IC50 in [4] came to 133 µM; in [5], 76 µM; in [6], 52 µM; in [7] it was 14 µM. The NA entry in [9] was “inactive”.
On to `Cc1cc(C)cc(NC(=O)NCCCl)c1`, for which the half-maximal inhibitory concentration (IC50) worked out at 24.7 µM in assay [4]; 20 µM in assay [5]; 10 µM in [6]; 8.8 µM in assay [7]; 20 µM in assay [8]; 8.8 µM in assay [10]. Further, in assay [11], the IC50 was 8.6 µM.
Take `Cc1cccc(C)c1NC(=O)NCCCl`: the NA result in [1], in [2] and in assay [3] was “inactive” each time.
With `CCCCCCCCc1ccc(NC(=O)NCCCl)cc1`, the IC50 was found to be 33 µM in [8], 29 µM in assay [10] and 32 µM in [11].
As to `CCCCCCCc1ccc(NC(=O)NCCCl)cc1`, the IC50 in [4] was determined as 22 µM; in assay [5], 25 µM; in assay [6], 16 µM; in assay [7], 13 µM; in assay [8] it was 30 µM; in assay [10] it was 15 µM. The compound further yielded a concentration for half-maximal inhibition (IC50) in assay [11] of 18 µM.
As for `O=C(NCCCl)Nc1ccc(Cl)cc1`, the IC50 was 19 µM in [4]; 14 µM in assay [5]; 9.1 µM in [6]; 9.6 µM in assay [7]; 31 µM in assay [8]; 23 µM in [10]. In [11], this compound came in with a half-inhibitory concentration (IC50) of 11 µM.
In the case of `Cc1cccc(NC(=O)NCCCl)c1`, the half-maximal inhibitory concentration (IC50) in assay [8] is 60 µM; in assay [10], 60 µM; in [11], 75 µM.
As to `CCCCCCCCCCc1ccc(NC(=O)NCCCl)cc1`, the NA result in assay [1], in assay [2] and in assay [3] was “inactive” throughout.
`O=C(NCCCl)Nc1cccc(I)c1`: the 50% inhibitory concentration (IC50) in assay [4] came to 35 µM; in assay [5], 24 µM; in [6] it was 17 µM; in assay [7], 27 µM; in [8], 27 µM; in [10] it was 36 µM. The compound also had a half-maximal inhibitory concentration (IC50) in assay [11] of 34 µM.
Take `CCNC(=O)Nc1ccc(C(C)CC)cc1` (stereo not given): the NA entry in assay [12] and in [9] was “inactive” each time. Besides, the IC50 stood at 132 µM in assay [5], 101 µM in assay [6] and 43 µM in assay [7].
In the case of `O=C(NCCCl)Nc1ccc(Br)cc1`, the IC50 in assay [4] amounted to 10 µM; in assay [5], 9 µM; in assay [6], 4.6 µM; in [7] it was 8.1 µM; in [8], 10 µM; in assay [10] it was 11 µM. The compound also gave an IC50 in [11] of 10 µM.
Regarding `Cc1cccc(NC(=O)NCCCl)c1C`, the NA entry in assay [1], in [2] and in assay [3] was “inactive” throughout.
Consider `O=C(NCCCl)Nc1ccc(C2CCCCC2)cc1`, for which the half-inhibitory concentration (IC50) worked out at 23 µM in assay [4]; 38 µM in [5]; 18 µM in assay [6]; 16 µM in assay [7]; 44 µM in [8]; 22 µM in assay [10]. This compound also yielded an IC50 in assay [11] of 22 µM.
Turning to `CCCCCCCCCCCCc1ccc(NC(=O)NCCCl)cc1`, the NA entry in [1], in [2] and in assay [3] was “inactive” in each case.
Take `CCCNC(=O)Nc1ccc(C(C)CC)cc1` (stereo not given): the NA entry in assay [12] and in [9] was “inactive” each time. In addition, the concentration for half-maximal inhibition (IC50) turned out to be 133 µM in assay [5], 106 µM in assay [6] and 30 µM in [7].
As to `O=C(NCCCl)Nc1cccc2ccccc12`, the half-maximal inhibitory concentration (IC50) in assay [4] was determined as 106 µM; in assay [6], 107 µM; in assay [7] it was 118 µM; in assay [8] it was 150 µM; in assay [10], 150 µM; in [11], 130 µM.
Take `O=c1[nH]c2ccccc2c(=O)n1CCCl`: the NA result in [1], in [2] and in [3] was “inactive” throughout.
`CCCc1ccc(NC(=O)NCCCl)cc1`: the IC50 in assay [4] worked out at 19 µM; in [5], 23 µM; in [6], 8.2 µM; in assay [7] it was 9 µM; in [8], 18 µM; in [10] it was 10 µM. For the same compound, the IC50 in assay [11] is 11 µM.
For `CC(Cl)CNC(=O)Nc1ccc(C(C)(C)C)cc1` (stereo not given), the IC50 in [4] turned out to be 52 µM; in assay [5], 21 µM; in [6], 23 µM; in assay [7], 6 µM; in assay [8], 52 µM.
In the case of `CCCCc1ccc(NC(=O)NCCCl)cc1`, the 50% inhibitory concentration (IC50) is 18 µM in [4]; 22 µM in [5]; 10 µM in assay [6]; 12 µM in assay [7]; 19 µM in [8]; 10 µM in assay [10]. Also, in assay [11], the IC50 stood at 10 µM.
Turning to `CC(C)CCc1ccc(NC(=O)NCCCl)cc1`, the IC50 came to 19 µM in [4]; 33 µM in assay [5]; 15 µM in [6]; 14 µM in [7]; 32 µM in [8].
For `CCc1ccc(NC(=O)NCCCl)cc1`, the IC50 in assay [4] worked out at 6.4 µM; in assay [5] it was 6.4 µM; in assay [6] it was 2.5 µM; in [7], 2.7 µM; in assay [8], 5 µM; in assay [10] it was 3.2 µM. This compound also registered an IC50 in assay [11] of 5.2 µM.
Take `CCCNC(=O)Nc1ccc(C(C)(C)C)cc1`: the concentration for half-maximal inhibition (IC50) in [4] worked out at 132 µM; in assay [5] it was 35 µM; in [6], 30 µM; in [7] it was 5.4 µM; in assay [8] it was 131 µM.
For the compound `CC(C)(C)Cc1ccc(NC(=O)NCCCl)cc1`, the IC50 was 35 µM in assay [4]; 36 µM in assay [5]; 21 µM in assay [6]; 19 µM in [7]; 34 µM in assay [8].
Regarding `Cc1ccc(NC(=O)NCCCl)cc1C`, the concentration for half-maximal inhibition (IC50) in assay [4] is 8.7 µM; in assay [5] it was 5.4 µM; in [6], 3.5 µM; in [7] it was 3.8 µM; in assay [8] it was 7.2 µM; in [10], 3.5 µM. In addition, inhibition in assay [11] was half-maximal at 4.2 µM (IC50).
For `Cc1ccc(NC(=O)NCCCl)cc1`, the half-inhibitory concentration (IC50) in assay [4] is 26 µM; in assay [5], 23 µM; in assay [6] it was 16 µM; in [7], 16 µM; in assay [8] it was 25 µM; in assay [10], 20 µM. In assay [11], this compound registered an IC50 of 30 µM.
